{"source": "ChEMBL document CHEMBL1121947", "about": "(J Med Chem, 1982)", "key": {"[1]": {"biological_target": "GABA-A receptor; anion channel", "assay": "Inhibition of [3H]GABA binding to Gamma-aminobutyric acid receptor of rat brain synaptosomal membranes", "type": "cell membranes, Membrane", "summary_of_the_method": "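Rat brain synaptic membranes (0.8–1.2 mg protein) were incubated in triplicate for 5 min at 4 °C in 0.05 M Tris-citrate pH 7.1 with 5 nM [3H]GABA, plus 1 mM GABA or 100 µM test agent. Protein was measured by Lowry.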"}, "[2]": {"assay": "pKA value was determined; Experiment 1", "type": "physicochemical"}, "GABA transporter": {"biological_target": "GABA transporter (Rattus norvegicus, UniProt P31647+P23978+P31646+P48056)", "assay": "Inhibition of high affinity neuronal GABA uptake by synaptosomes of rat brain membrane", "type": "functional, subcellular"}, "[3]": {"assay": "pKA value was determined; Experiment 2", "type": "physicochemical"}}}
{"smiles": "O=C(O)[C@H]1CNC[C@@H](O)C1", "values": [{"measurement": "IC50", "setting": "[1]", "value": "> 100", "unit": "µM"}, {"measurement": "pKa", "setting": "[2]", "value": 3.5}, {"measurement": "IC50", "setting": "GABA transporter", "value": 173, "unit": "µM"}, {"measurement": "pKa", "setting": "[3]", "value": 8.9}]}
{"smiles": "O=C(O)[C@@H]1CCNC[C@@H]1O", "values": [{"measurement": "IC50", "setting": "[1]", "value": 12, "unit": "µM"}, {"measurement": "pKa", "setting": "[2]", "value": 3.7}, {"measurement": "IC50", "setting": "GABA transporter", "value": "> 300", "unit": "µM"}, {"measurement": "pKa", "setting": "[3]", "value": 10}]}
{"smiles": "O=C(O)[C@H]1CNCC[C@@H]1O", "values": [{"measurement": "IC50", "setting": "[1]", "value": "> 100", "unit": "µM"}, {"measurement": "pKa", "setting": "[2]", "value": 3.1}, {"measurement": "IC50", "setting": "GABA transporter", "value": 203, "unit": "µM"}, {"measurement": "pKa", "setting": "[3]", "value": 9.4}]}
{"smiles": "O=C(O)[C@@H]1CCNC[C@H]1O", "values": [{"measurement": "IC50", "setting": "[1]", "value": 43, "unit": "µM"}, {"measurement": "pKa", "setting": "[2]", "value": 3.6}, {"measurement": "IC50", "setting": "GABA transporter", "value": "> 300", "unit": "µM"}, {"measurement": "pKa", "setting": "[3]", "value": 9.3}]}
{"smiles": "O=C(O)[C@H]1CNCC[C@H]1O", "values": [{"measurement": "IC50", "setting": "[1]", "value": "> 100", "unit": "µM"}, {"measurement": "pKa", "setting": "[2]", "value": 3.4}, {"measurement": "IC50", "setting": "GABA transporter", "value": 11, "unit": "µM"}, {"measurement": "pKa", "setting": "[3]", "value": 10}]}
{"smiles": "CC(=O)N[C@@H]1CCNC[C@@H]1C(=O)O", "values": [{"measurement": "IC50", "setting": "[1]", "value": "> 100", "unit": "µM"}, {"measurement": "pKa", "setting": "[2]", "value": 3.2}, {"measurement": "IC50", "setting": "GABA transporter", "value": "> 300", "unit": "µM"}, {"measurement": "pKa", "setting": "[3]", "value": 9.7}]}
{"smiles": "CC(=O)N[C@@H]1CNC[C@H](C(=O)O)C1", "values": [{"measurement": "IC50", "setting": "[1]", "value": "> 100", "unit": "µM"}, {"measurement": "pKa", "setting": "[2]", "value": 3}, {"measurement": "IC50", "setting": "GABA transporter", "value": 240, "unit": "µM"}, {"measurement": "pKa", "setting": "[3]", "value": 8.6}]}
{"smiles": "NCCCC(=O)O", "note": "[GAMMA-AMINOBUTYRIC ACID]", "values": [{"measurement": "pKa", "setting": "[2]", "value": 4}, {"measurement": "pKa", "setting": "[3]", "value": 10.7}]}
{"smiles": "O=C(O)C1CCNCC1", "note": "[ISONIPECOTIC ACID]", "values": [{"measurement": "IC50", "setting": "[1]", "value": 0.33, "unit": "µM"}, {"measurement": "pKa", "setting": "[2]", "value": 3.8}, {"measurement": "IC50", "setting": "GABA transporter", "value": "> 300", "unit": "µM"}, {"measurement": "pKa", "setting": "[3]", "value": 10.5}]}
{"smiles": "O=C(O)C1CCCNC1", "note": "(configuration not stated) [NIPECOTIC ACID]", "values": [{"measurement": "IC50", "setting": "[1]", "value": "> 100", "unit": "µM"}, {"measurement": "pKa", "setting": "[2]", "value": 3.9}, {"measurement": "pKa", "setting": "[3]", "value": 10.3}]}
